Measurements reported in ChEMBL document CHEMBL5058577, “EUbOPEN Chemogenomics Library 2 (Multiplex)” (2022).

Test system: Fibroblast
Assay: Multiplex assay against human fibroblast
Type: toxicity, cell-based
Summary of the method: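 Phenotypes for tubulin, mitochondrial mass and membrane permeability are expressed as per cents of healthy-nucleus cells. Cells were stained live at seeding with Hoechst33342, BioTracker Green Microtubule Cytoskeleton Dye, MitoTracker Red and Annexin V Alexa Fluor 680, then imaged after compound addition on a CQ1 microscope at 37°C and 5% CO2. Machine-learning gating in CellPathfinder separated Hoechst high-intensity objects from normal cells, divided normal cells by nuclear state (healthy, pyknosed, fragmented) and divided pyknosed cells into mitotic or apoptotic.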

[1] = 12 h, 1 µM, compound concentration 1 uM, replicate 1
[2] = 12 h, 1 µM, compound concentration 1 uM, replicate 2
[3] = 12 h, 10 µM, compound concentration 10 uM, replicate 1
[4] = 12 h, 10 µM, compound concentration 10 uM, replicate 2
[5] = 24 h, 1 µM, compound concentration 1 uM, replicate 1
[6] = 24 h, 1 µM, compound concentration 1 uM, replicate 2
[7] = 24 h, 10 µM, compound concentration 10 uM, replicate 1
[8] = 24 h, 10 µM, compound concentration 10 uM, replicate 2
[9] = 48 h, 1 µM, compound concentration 1 uM, replicate 1
[10] = 48 h, 1 µM, compound concentration 1 uM, replicate 2
[11] = 48 h, 10 µM, compound concentration 10 uM, replicate 1
[12] = 48 h, 10 µM, compound concentration 10 uM, replicate 2

## CN1CCN(c2nc3cc(C(F)(F)F)ccc3n3cccc23)CC1.O=C(O)/C=C\C(=O)O.O=C(O)/C=C\C(=O)O
[1]
  Population Apoptotic (%): 50%
  Population Fragmented Nuclei (%): 18%
  Population Healthy Nuclei (%): 71%
  Population Hoechst High Intensity Objects (%): 0%
  Population Membrane Permeable-Phenotype (%): 0%
  Population Mitochondria Different-Phenotype (%): 5%
  Population Mitotic Cells (%): 50%
  Population Normal (%): 99%
  Population Pyknosed Nuclei (%): 9%
  Population Tubulin-Different-Phenotype (%): 27%
  Total Cell Count: 146
[2]
  Population Apoptotic (%): 26%
  Population Fragmented Nuclei (%): 24%
  Population Healthy Nuclei (%): 46%
  Population Hoechst High Intensity Objects (%): 6%
  Population Membrane Permeable-Phenotype (%): 6%
  Population Mitochondria Different-Phenotype (%): 4%
  Population Mitotic Cells (%): 73%
  Population Normal (%): 93%
  Population Pyknosed Nuclei (%): 30%
  Population Tubulin-Different-Phenotype (%): 47%
  Total Cell Count: 107
[3]
  Population Apoptotic (%): 40%
  Population Fragmented Nuclei (%): 29%
  Population Healthy Nuclei (%): 59%
  Population Hoechst High Intensity Objects (%): 2%
  Population Membrane Permeable-Phenotype (%): 0%
  Population Mitochondria Different-Phenotype (%): 25%
  Population Mitotic Cells (%): 59%
  Population Normal (%): 97%
  Population Pyknosed Nuclei (%): 10%
  Population Tubulin-Different-Phenotype (%): 69%
  Total Cell Count: 207
[4]
  Population Apoptotic (%): 60%
  Population Fragmented Nuclei (%): 35%
  Population Healthy Nuclei (%): 41%
  Population Hoechst High Intensity Objects (%): 4%
  Population Membrane Permeable-Phenotype (%): 4%
  Population Mitochondria Different-Phenotype (%): 38%
  Population Mitotic Cells (%): 40%
  Population Normal (%): 95%
  Population Pyknosed Nuclei (%): 22%
  Population Tubulin-Different-Phenotype (%): 85%
  Total Cell Count: 117
[5]
  Population Apoptotic (%): 66%
  Population Fragmented Nuclei (%): 16%
  Population Healthy Nuclei (%): 72%
  Population Hoechst High Intensity Objects (%): 1%
  Population Membrane Permeable-Phenotype (%): 0%
  Population Mitochondria Different-Phenotype (%): 2%
  Population Mitotic Cells (%): 33%
  Population Normal (%): 98%
  Population Pyknosed Nuclei (%): 10%
  Population Tubulin-Different-Phenotype (%): 23%
  Total Cell Count: 142
[6]
  Population Apoptotic (%): 40%
  Population Fragmented Nuclei (%): 35%
  Population Healthy Nuclei (%): 42%
  Population Hoechst High Intensity Objects (%): 6%
  Population Membrane Permeable-Phenotype (%): 7%
  Population Mitochondria Different-Phenotype (%): 7%
  Population Mitotic Cells (%): 59%
  Population Normal (%): 93%
  Population Pyknosed Nuclei (%): 22%
  Population Tubulin-Different-Phenotype (%): 43%
  Total Cell Count: 104
[7]
  Population Apoptotic (%): 77%
  Population Fragmented Nuclei (%): 24%
  Population Healthy Nuclei (%): 64%
  Population Hoechst High Intensity Objects (%): 6%
  Population Membrane Permeable-Phenotype (%): 0%
  Population Mitochondria Different-Phenotype (%): 32%
  Population Mitotic Cells (%): 22%
  Population Normal (%): 93%
  Population Pyknosed Nuclei (%): 10%
  Population Tubulin-Different-Phenotype (%): 75%
  Total Cell Count: 214
[8]
  Population Apoptotic (%): 63%
  Population Fragmented Nuclei (%): 37%
  Population Healthy Nuclei (%): 43%
  Population Hoechst High Intensity Objects (%): 1%
  Population Membrane Permeable-Phenotype (%): 6%
  Population Mitotic Cells (%): 36%
  Population Normal (%): 98%
  Population Pyknosed Nuclei (%): 19%
  Population Tubulin-Different-Phenotype (%): 86%
  Total Cell Count: 117
[9]
  Population Apoptotic (%): 44%
  Population Fragmented Nuclei (%): 25%
  Population Healthy Nuclei (%): 63%
  Population Hoechst High Intensity Objects (%): 2%
  Population Membrane Permeable-Phenotype (%): 1%
  Population Mitochondria Different-Phenotype (%): 2%
  Population Mitotic Cells (%): 55%
  Population Normal (%): 97%
  Population Pyknosed Nuclei (%): 11%
  Population Tubulin-Different-Phenotype (%): 22%
  Total Cell Count: 162
[10]
  Population Apoptotic (%): 42%
  Population Fragmented Nuclei (%): 37%
  Population Healthy Nuclei (%): 40%
  Population Hoechst High Intensity Objects (%): 3%
  Population Membrane Permeable-Phenotype (%): 0%
  Population Mitotic Cells (%): 57%
  Population Normal (%): 96%
  Population Pyknosed Nuclei (%): 21%
  Population Tubulin-Different-Phenotype (%): 57%
  Total Cell Count: 102
[11]
  Population Apoptotic (%): 77%
  Population Fragmented Nuclei (%): 22%
  Population Healthy Nuclei (%): 68%
  Population Hoechst High Intensity Objects (%): 7%
  Population Membrane Permeable-Phenotype (%): 0%
  Population Mitochondria Different-Phenotype (%): 28%
  Population Mitotic Cells (%): 22%
  Population Normal (%): 92%
  Population Pyknosed Nuclei (%): 9%
  Population Tubulin-Different-Phenotype (%): 77%
  Total Cell Count: 211
[12]
  Population Apoptotic (%): 63%
  Population Fragmented Nuclei (%): 33%
  Population Healthy Nuclei (%): 57%
  Population Hoechst High Intensity Objects (%): 5%
  Population Membrane Permeable-Phenotype (%): 1%
  Population Mitochondria Different-Phenotype (%): 23%
  Population Mitotic Cells (%): 36%
  Population Normal (%): 94%
  Population Tubulin-Different-Phenotype (%): 85%
  Total Cell Count: 118
